Legend:
[1] = test system: Bacillus subtilis; assay: Antimicrobial activity against Bacillus subtilis; type: functional
Method in brief: (§1)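 Disk diffusion. A sterile filter-paper disk saturated with a measured quantity of sample is placed on agar heavily seeded with a spore suspension of the test organism. Bacteria are grown on nutrient agar and fungi on Dox's medium. The diameter of the clear inhibition zone around the disk is taken as the inhibitory measure. Ampicillin is the antibacterial reference and nystatin the antifungal reference.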

[2] = test system: Candida albicans; assay: Antimicrobial activity against Candida albicans; type: functional; method in brief: as §1
[3] = test system: Staphylococcus aureus; assay: Antimicrobial activity against Staphylococcus aureus; type: functional; method in brief: as §1
[4] = test system: Pseudomonas aeruginosa; assay: Antimicrobial activity against Pseudomonas aeruginosa; type: functional; method in brief: as §1
[5] = test system: Enterococcus faecalis; assay: Antimicrobial activity against Streptococcus faecalis; type: functional; method in brief: as §1
[6] = test system: Neisseria gonorrhoeae; assay: Antimicrobial activity against Neisseria gonorrhoeae; type: functional; method in brief: as §1
[7] = test system: Escherichia coli; assay: Antimicrobial activity against Escherichia coli; type: functional; method in brief: as §1
[8] = test system: Saccharomyces cerevisiae; assay: Antimicrobial activity against Saccharomyces cerevisiae; type: functional; method in brief: as §1
[9] = test system: NCI-H460; assay: Cytotoxicity against human H460 cells assessed as surviving fraction at 5 ug/ml after 48 hrs by ELISA; type: functional
Method in brief: (§2)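 SRB assay in human liver carcinoma HEPG2 or lung carcinoma H460 cells. Cells are seeded at 10⁴ per well and allowed to attach for 24 h. Compound is added at 0, 1, 2.5, 5 and 10 µg/ml, in triplicate wells per dose, for 48 h continuous exposure at 37 °C in 5% CO₂. Cells are then fixed and stained with sulforhodamine B. Bound dye is recovered in Tris-EDTA and read on an ELISA reader. Surviving fraction is plotted against concentration. Cisplatin is the positive control.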

[10] = test system: NCI-H460; assay: Cytotoxicity against human H460 cells assessed as surviving fraction at 2.5 ug/ml after 48 hrs by ELISA; type: functional; method in brief: as §2
[11] = test system: HepG2; assay: Cytotoxicity against HEPG2 cells assessed as surviving fraction at 5 ug/ml after 48 hrs by ELISA; type: functional, Homo sapiens; method in brief: as §2
[12] = test system: NCI-H460; assay: Cytotoxicity against human H460 cells assessed as surviving fraction at 1 ug/ml after 48 hrs by ELISA; type: functional; method in brief: as §2
[13] = test system: NCI-H460; assay: Cytotoxicity against human H460 cells assessed as surviving fraction at 10 ug/ml after 48 hrs by ELISA; type: functional; method in brief: as §2
[14] = test system: HepG2; assay: Cytotoxicity against HEPG2 cells assessed as surviving fraction at 1 ug/ml after 48 hrs by ELISA; type: functional, Homo sapiens; method in brief: as §2
[15] = test system: HepG2; assay: Cytotoxicity against HEPG2 cells assessed as surviving fraction at 10 ug/ml after 48 hrs by ELISA; type: functional, Homo sapiens; method in brief: as §2
[16] = test system: HepG2; assay: Cytotoxicity against HEPG2 cells assessed as surviving fraction at 2.5 ug/ml after 48 hrs by ELISA; type: functional, Homo sapiens; method in brief: as §2

Question: For `O=C(c1ccc2ccccc2c1)c1cc(-c2ccccc2)nc2[nH]c(=S)[nH]c(=O)c12`, which “inhibition zone (IZ)” value [1] is on record?
Answer: 10 mm

Question: What about the “inhibition zone (IZ)” value [2] of the same molecule?
Answer: 10 mm

Question: What about the “inhibition zone (IZ)” value [3] of the same molecule?
Answer: 11 mm

Question: What about the “inhibition zone (IZ)” value [4] of the same molecule?
Answer: 11 mm

Question: And the “inhibition zone (IZ)” value [5]?
Answer: 11 mm

Question: And the “inhibition zone (IZ)” value [6]?
Answer: 12 mm

Question: What about the “inhibition zone (IZ)” value [7] of the same molecule?
Answer: 10 mm

Question: What about the “inhibition zone (IZ)” value [8] of the same molecule?
Answer: 12 mm

Question: What does the source list for `COC(=O)c1c(-c2ccccc2)nc2[nH]c(=S)[nH]c(=O)c2c1C(=O)OC`?
Answer: inhibition zone (IZ) [1]: 16 mm; inhibition zone (IZ) [2]: 15 mm; inhibition zone (IZ) [3]: 16 mm; inhibition zone (IZ) [4]: 16 mm; inhibition zone (IZ) [5]: 15 mm; inhibition zone (IZ) [6]: 15 mm; inhibition zone (IZ) [7]: 16 mm; inhibition zone (IZ) [8]: 16 mm

Question: How did the inhibition zone (IZ) [2] turn out when NYSTATIN was run?
Answer: 12 mm

Question: What about the inhibition zone (IZ) [8] of the same molecule?
Answer: 11 mm

Question: With `O=C(c1cccs1)c1cc(-c2ccccc2)nc2[nH]c(=S)[nH]c(=O)c12` as the molecule, how does the Activity [9] read?
Answer: 0.808

Question: And the “inhibition zone (IZ)” value [1]?
Answer: 13 mm

Question: What about the Activity [10] of the same molecule?
Answer: 0.869

Question: What about the “inhibition zone (IZ)” value [2] of the same molecule?
Answer: 13 mm

Question: And the Activity [11]?
Answer: 0.905

Question: And the Activity [12]?
Answer: 0.943

Question: And the Activity [13]?
Answer: 0.641

Question: And the Activity [14]?
Answer: 1.05

Question: And the Activity [15]?
Answer: 0.85

Question: What about the “inhibition zone (IZ)” value [3] of the same molecule?
Answer: 12 mm

Question: What about the “inhibition zone (IZ)” value [4] of the same molecule?
Answer: 12 mm

Question: And the “inhibition zone (IZ)” value [5]?
Answer: 12 mm

Question: What about the “inhibition zone (IZ)” value [6] of the same molecule?
Answer: 13 mm

Question: What about the “inhibition zone (IZ)” value [7] of the same molecule?
Answer: 13 mm

Question: What about the “inhibition zone (IZ)” value [8] of the same molecule?
Answer: 12 mm

Question: And the Activity [16]?
Answer: 1.005

Question: Which Activity [9] does the source give for `COC(=O)c1c(-c2ccc(OC)cc2)nc2[nH]c(=S)[nH]c(=O)c2c1C(=O)OC` here?
Answer: 0.808

Question: And the “inhibition zone (IZ)” value [1]?
Answer: 14 mm

Question: And the Activity [10]?
Answer: 0.887

Question: And the “inhibition zone (IZ)” value [2]?
Answer: 14 mm

Question: What about the Activity [11] of the same molecule?
Answer: 0.786

Question: And the Activity [12]?
Answer: 0.962

Question: What about the Activity [13] of the same molecule?
Answer: 0.743

Question: And the Activity [14]?
Answer: 0.895

Question: And the Activity [15]?
Answer: 0.709

Question: What about the “inhibition zone (IZ)” value [3] of the same molecule?
Answer: 15 mm

Question: What about the “inhibition zone (IZ)” value [4] of the same molecule?
Answer: 14 mm

Question: And the “inhibition zone (IZ)” value [5]?
Answer: 14 mm

Question: And the “inhibition zone (IZ)” value [6]?
Answer: 14 mm

Question: What about the “inhibition zone (IZ)” value [7] of the same molecule?
Answer: 14 mm

Question: What about the “inhibition zone (IZ)” value [8] of the same molecule?
Answer: 14 mm

Question: What about the Activity [16] of the same molecule?
Answer: 0.823

Question: `CC1(C)S[C@@H]2[C@H](NC(=O)[C@H](N)c3ccccc3)C(=O)N2[C@H]1C(=O)O` [AMPICILLIN] was tested. Which “inhibition zone (IZ)” value [1] did it give?
Answer: 18 mm

Question: And the “inhibition zone (IZ)” value [3]?
Answer: 20 mm

Question: And the “inhibition zone (IZ)” value [4]?
Answer: 19 mm

Question: What about the “inhibition zone (IZ)” value [5] of the same molecule?
Answer: 30 mm

Question: What about the “inhibition zone (IZ)” value [6] of the same molecule?
Answer: 13 mm

Question: And the “inhibition zone (IZ)” value [7]?
Answer: 11 mm

Question: How did the “inhibition zone (IZ)” value [1] turn out when `COc1ccc(-c2cc(C(=O)c3cccs3)c3c(=O)[nH]c(=S)[nH]c3n2)cc1` was run?
Answer: 11 mm

Question: And the “inhibition zone (IZ)” value [2]?
Answer: 12 mm

Question: What about the “inhibition zone (IZ)” value [3] of the same molecule?
Answer: 11 mm

Question: What about the “inhibition zone (IZ)” value [4] of the same molecule?
Answer: 11 mm

Question: What about the “inhibition zone (IZ)” value [5] of the same molecule?
Answer: 12 mm

Question: And the “inhibition zone (IZ)” value [6]?
Answer: 14 mm

Question: What about the “inhibition zone (IZ)” value [7] of the same molecule?
Answer: 12 mm

Question: And the “inhibition zone (IZ)” value [8]?
Answer: 12 mm

Question: Which results are given for `COc1ccc(-c2cc(C#N)c3c(=O)[nH]c(=S)[nH]c3n2)cc1`?
Answer: Activity [9]: 0.836; Activity [10]: 0.897; Activity [11]: 0.941; Activity [12]: 0.948; Activity [13]: 0.808; Activity [14]: 1.046; Activity [15]: 0.914; Activity [16]: 0.968

Question: With `CCOC(=O)c1c(-c2ccccc2)nc2[nH]c(=S)[nH]c(=O)c2c1C(=O)OCC` as the molecule, how does the Activity [9] read?
Answer: 0.771

Question: And the “inhibition zone (IZ)” value [1]?
Answer: 12 mm

Question: What about the Activity [10] of the same molecule?
Answer: 0.827

Question: What about the “inhibition zone (IZ)” value [2] of the same molecule?
Answer: 12 mm

Question: What about the Activity [11] of the same molecule?
Answer: 0.841

Question: And the Activity [12]?
Answer: 0.855

Question: What about the Activity [13] of the same molecule?
Answer: 0.72

Question: And the Activity [14]?
Answer: 0.968

Question: And the Activity [15]?
Answer: 0.805

Question: What about the “inhibition zone (IZ)” value [3] of the same molecule?
Answer: 12 mm

Question: And the “inhibition zone (IZ)” value [4]?
Answer: 13 mm

Question: And the “inhibition zone (IZ)” value [5]?
Answer: 12 mm

Question: What about the “inhibition zone (IZ)” value [6] of the same molecule?
Answer: 13 mm

Question: What about the “inhibition zone (IZ)” value [7] of the same molecule?
Answer: 11 mm

Question: What about the “inhibition zone (IZ)” value [8] of the same molecule?
Answer: 11 mm

Question: And the Activity [16]?
Answer: 0.914

Question: `N#Cc1cc(-c2ccccc2)nc2[nH]c(=S)[nH]c(=O)c12` was tested. Which “inhibition zone (IZ)” value [1] did it give?
Answer: 11 mm

Question: And the “inhibition zone (IZ)” value [2]?
Answer: 12 mm

Question: And the “inhibition zone (IZ)” value [3]?
Answer: 11 mm

Question: What about the “inhibition zone (IZ)” value [4] of the same molecule?
Answer: 11 mm

Question: And the “inhibition zone (IZ)” value [5]?
Answer: 12 mm

Question: And the “inhibition zone (IZ)” value [6]?
Answer: 12 mm

Question: And the “inhibition zone (IZ)” value [7]?
Answer: 12 mm

Question: What about the “inhibition zone (IZ)” value [8] of the same molecule?
Answer: 12 mm

Question: How did the Activity [9] turn out when `CCOC(=O)c1cc(-c2ccc(OC)cc2)nc2[nH]c(=S)[nH]c(=O)c12` was run?
Answer: 0.776

Question: And the Activity [10]?
Answer: 0.915

Question: And the Activity [11]?
Answer: 0.977

Question: And the Activity [12]?
Answer: 0.948

Question: And the Activity [13]?
Answer: 0.646

Question: What about the Activity [14] of the same molecule?
Answer: 1.018

Question: And the Activity [15]?
Answer: 0.927

Question: What about the Activity [16] of the same molecule?
Answer: 1

Question: What does the source list for `COc1ccc(-c2cc(C(=O)c3ccco3)c3c(=O)[nH]c(=S)[nH]c3n2)cc1`?
Answer: inhibition zone (IZ) [1]: 11 mm; inhibition zone (IZ) [2]: 11 mm; inhibition zone (IZ) [3]: 11 mm; inhibition zone (IZ) [4]: 11 mm; inhibition zone (IZ) [5]: 11 mm; inhibition zone (IZ) [6]: 12 mm; inhibition zone (IZ) [7]: 11 mm; inhibition zone (IZ) [8]: 12 mm

Question: For `CCOC(=O)c1cc(-c2ccccc2)nc2[nH]c(=S)[nH]c(=O)c12`, which “inhibition zone (IZ)” value [1] is on record?
Answer: 11 mm

Question: And the “inhibition zone (IZ)” value [2]?
Answer: 11 mm

Question: What about the “inhibition zone (IZ)” value [3] of the same molecule?
Answer: 11 mm

Question: And the “inhibition zone (IZ)” value [4]?
Answer: 11 mm

Question: And the “inhibition zone (IZ)” value [5]?
Answer: 11 mm

Question: What about the “inhibition zone (IZ)” value [6] of the same molecule?
Answer: 12 mm

Question: What about the “inhibition zone (IZ)” value [7] of the same molecule?
Answer: 11 mm

Question: And the “inhibition zone (IZ)” value [8]?
Answer: 12 mm
